Experimental data taken from ChEMBL document CHEMBL3286209, “Synthesis and biological activities of novel pleuromutilin derivatives with a substituted thiadiazole moiety as potent drug-resistant bacteria inhibitors” (J Med Chem, 2014).
Converted amounts (≈) assume the structure as drawn.

Legend:
Type in all cases: functional
[1] = tested on: Streptococcus agalactiae; experiment: Antibacterial activity against Streptococcus agalactiae at 320 ug/ml after 24 hrs by Oxford cup assay; conditions: read-out: IZ
Method in brief: (§1)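 Oxford cup diffusion: saline inoculum set by McFarland standard, spread on nutrient agar plates. […] Inhibition zone measured after 24 h at 37 °C; triplicate.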

[2] = tested on: Staphylococcus aureus; experiment: Antibacterial activity against methicillin-resistant Staphylococcus aureus at 320 ug/ml after 24 hrs by Oxford cup assay; conditions: read-out: IZ
Method in brief: (§2)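 Oxford cup diffusion using clinical isolates. Inocula are made in 0.9% saline to a McFarland standard and spread on nutrient agar. […] Inhibition zone diameter is measured after 24 h at 37 °C. Run in triplicate.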

[3] = tested on: Staphylococcus epidermidis; experiment: Antibacterial activity against methicillin-resistant Staphylococcus epidermidis at 320 ug/ml after 24 hrs by Oxford cup assay; conditions: read-out: IZ; method in brief: as §2
[4] = tested on: Staphylococcus epidermidis; experiment: Antibacterial activity against methicillin-resistant Staphylococcus epidermidis after 48 hrs by agar dilution method
Method in brief: (§3)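 Agar dilution per NCCLS using clinical isolates. Compound DMSO/water solutions are 2-fold serially diluted in water, then mixed 1:10 into hot Mueller–Hinton agar. Inocula come from blood slants, adjusted to about 10⁵−10⁶ cfu/mL in 0.90% saline, and spotted at 10 μL. Plates incubated at 36.5 °C for 48 h. MIC is the lowest concentration giving complete growth inhibition. Run in triplicate at pH 7.40.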

[5] = tested on: Staphylococcus aureus; experiment: Antibacterial activity against methicillin-resistant Staphylococcus aureus at 160 ug/ml after 24 hrs by Oxford cup assay; conditions: read-out: IZ; method in brief: as §2
[6] = tested on: Staphylococcus epidermidis; experiment: Antibacterial activity against methicillin-resistant Staphylococcus epidermidis at 160 ug/ml after 24 hrs by Oxford cup assay; conditions: read-out: IZ; method in brief: as §2
[7] = tested on: Streptococcus agalactiae; experiment: Antibacterial activity against Streptococcus agalactiae at 160 ug/ml after 24 hrs by Oxford cup assay; conditions: read-out: IZ; method in brief: as §1
[8] = tested on: Streptococcus agalactiae; experiment: Antibacterial activity against Streptococcus agalactiae after 48 hrs by agar dilution method
Method in brief: (§4)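 Agar dilution per NCCLS on Mueller–Hinton agar; compound in DMSO/water, 2-fold serial dilutions in distilled water, 2 mL dilution mixed into 18 mL hot agar. Clinical isolates from blood slants, adjusted to about 10⁵−10⁶ cfu/mL in 0.90% saline; 10 μL spotted. Incubated 36.5 °C for 48 h; MIC = lowest concentration giving complete growth inhibition. Triplicate runs.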

[9] = tested on: Escherichia coli; experiment: Antibacterial activity against Escherichia coli at 320 ug/ml after 24 hrs by Oxford cup assay; conditions: read-out: IZ; method in brief: as §1
[10] = tested on: Staphylococcus aureus; experiment: Antibacterial activity against methicillin-resistant Staphylococcus aureus after 48 hrs by agar dilution method; method in brief: as §3
[11] = tested on: Escherichia coli; experiment: Antibacterial activity against Escherichia coli after 48 hrs by agar dilution method; method in brief: as §4
[12] = tested on: Escherichia coli; experiment: Antibacterial activity against Escherichia coli at 160 ug/ml after 24 hrs by Oxford cup assay; conditions: read-out: IZ; method in brief: as §1

Row | SMILES | zone of inhibition at 320 µg/mL [1] | zone of inhibition at 320 µg/mL [2] | zone of inhibition at 320 µg/mL [3] | MIC [4] | zone of inhibition at 160 µg/mL [5] | zone of inhibition at 160 µg/mL [6] | zone of inhibition at 160 µg/mL [7] | MIC [8] | zone of inhibition at 320 µg/mL [9] | MIC [10] | MIC [11] | zone of inhibition at 160 µg/mL [12]
1 | C=C[C@]1(C)C[C@@H](OC(=O)CSc2nnc(NC(=O)c3ccccc3Cl)s2)[C@]2(C)[C@H](C)CC[C@]3(CCC(=O)[C@H]32)[C@@H](C)[C@@H]1O | 15.5 mm | 15 mm | 12.6 mm | 8 µg/mL (≈ 12.7 µM) | 12.2 mm | 11.9 mm | 12.7 mm | 2 µg/mL (≈ 3.16 µM) | 10.3 mm | 2 µg/mL (≈ 3.16 µM) | ≥ 64 µg/mL | 0 mm
2 | C=C[C@]1(C)C[C@@H](OC(=O)CSc2nnc(NC(=O)c3cccc(Cl)c3)s2)[C@]2(C)[C@H](C)CC[C@]3(CCC(=O)[C@H]32)[C@@H](C)[C@@H]1O | 13.5 mm | 14.7 mm | 15 mm | 2 µg/mL (≈ 3.16 µM) | 13.4 mm | 12.9 mm | 12.7 mm | 2 µg/mL (≈ 3.16 µM) | 12.6 mm | 2 µg/mL (≈ 3.16 µM) | 32 µg/mL (≈ 50.6 µM) | 11.7 mm
3 | C=C[C@]1(C)C[C@@H](OC(=O)CSc2nnc(NC(=O)c3ccc(Cl)cc3)s2)[C@]2(C)[C@H](C)CC[C@]3(CCC(=O)[C@H]32)[C@@H](C)[C@@H]1O | 13.4 mm | 13.7 mm | 14.1 mm | 4 µg/mL (≈ 6.33 µM) | 11.9 mm | 11.3 mm | 11.4 mm | 4 µg/mL (≈ 6.33 µM) | 10 mm | 4 µg/mL (≈ 6.33 µM) | ≥ 64 µg/mL | 0 mm
4 | C=C[C@]1(C)C[C@@H](OC(=O)CSc2nnc(NC(=O)c3ccccc3OC)s2)[C@]2(C)[C@H](C)CC[C@]3(CCC(=O)[C@H]32)[C@@H](C)[C@@H]1O | 13.4 mm | 14.8 mm | 14.2 mm | 2 µg/mL (≈ 3.19 µM) | 12.2 mm | 11.9 mm | 11.3 mm | 4 µg/mL (≈ 6.37 µM) | 11.5 mm | 1 µg/mL (≈ 1.59 µM) | 16 µg/mL (≈ 25.5 µM) | 9.96 mm
5 | C=C[C@]1(C)C[C@@H](OC(=O)CSc2nnc(NC(=O)c3cccc(OC)c3)s2)[C@]2(C)[C@H](C)CC[C@]3(CCC(=O)[C@H]32)[C@@H](C)[C@@H]1O | 12.8 mm | 13.1 mm | 13.8 mm | 4 µg/mL (≈ 6.37 µM) | 11.4 mm | 12.3 mm | 11.7 mm | 8 µg/mL (≈ 12.7 µM) | 10.9 mm | 8 µg/mL (≈ 12.7 µM) | ≥ 64 µg/mL | 9.02 mm
6 | C=C[C@]1(C)C[C@@H](OC(=O)CSc2nnc(NC(=O)c3ccc(OC)cc3)s2)[C@]2(C)[C@H](C)CC[C@]3(CCC(=O)[C@H]32)[C@@H](C)[C@@H]1O | 14.3 mm | 15.5 mm | 14.4 mm | 2 µg/mL (≈ 3.19 µM) | 12.2 mm | 9.52 mm | 11.5 mm | 2 µg/mL (≈ 3.19 µM) | 11.2 mm | 2 µg/mL (≈ 3.19 µM) | 32 µg/mL (≈ 51 µM) | 10.7 mm
7 | C=C[C@]1(C)C[C@@H](OC(=O)CSc2nnc(NC(=O)c3ccccc3N)s2)[C@]2(C)[C@H](C)CC[C@]3(CCC(=O)[C@H]32)[C@@H](C)[C@@H]1O | 13.8 mm | 15.5 mm | 15.2 mm | 2 µg/mL (≈ 3.26 µM) | 12.9 mm | 12.2 mm | 12.4 mm | 4 µg/mL (≈ 6.53 µM) | 11.3 mm | 4 µg/mL (≈ 6.53 µM) | 16 µg/mL (≈ 26.1 µM) | 10.1 mm
8 | C=C[C@]1(C)C[C@@H](OC(=O)CSc2nnc(NC(=O)c3cccc(N)c3)s2)[C@]2(C)[C@H](C)CC[C@]3(CCC(=O)[C@H]32)[C@@H](C)[C@@H]1O | 18.4 mm | 19.2 mm | 17.8 mm | 0.5 µg/mL (≈ 0.816 µM) | 17.5 mm | 16.1 mm | 17.4 mm | 0.25 µg/mL (≈ 0.408 µM) | 13.7 mm | 0.25 µg/mL (≈ 0.408 µM) | 16 µg/mL (≈ 26.1 µM) | 12.7 mm
9 | C=C[C@]1(C)C[C@@H](OC(=O)CSc2nnc(NC(=O)c3ccc(N)cc3)s2)[C@]2(C)[C@H](C)CC[C@]3(CCC(=O)[C@H]32)[C@@H](C)[C@@H]1O | 14 mm | 13.2 mm | 14.8 mm | 1 µg/mL (≈ 1.63 µM) | 11.4 mm | 12.1 mm | 12.3 mm | 2 µg/mL (≈ 3.26 µM) | 12.2 mm | 2 µg/mL (≈ 3.26 µM) | 16 µg/mL (≈ 26.1 µM) | 10.7 mm
10 | C=C[C@]1(C)C[C@@H](OC(=O)CSc2nnc(NC(=O)CN(C)C)s2)[C@]2(C)[C@H](C)CC[C@]3(CCC(=O)[C@H]32)[C@@H](C)[C@@H]1O | 14.5 mm | 17.6 mm | 16 mm | 2 µg/mL (≈ 3.46 µM) | 15.4 mm | 14.3 mm | 11.5 mm | 2 µg/mL (≈ 3.46 µM) | 12 mm | 1 µg/mL (≈ 1.73 µM) | 32 µg/mL (≈ 55.3 µM) | 10.1 mm
11 | C=C[C@]1(C)C[C@@H](OC(=O)CSc2nnc(NC(=O)CN(CC)CC)s2)[C@]2(C)[C@H](C)CC[C@]3(CCC(=O)[C@H]32)[C@@H](C)[C@@H]1O | 12.7 mm | 12.3 mm | 12.8 mm | 4 µg/mL (≈ 6.59 µM) | 11 mm | 11.5 mm | 10.4 mm | 8 µg/mL (≈ 13.2 µM) | 10.2 mm | 8 µg/mL (≈ 13.2 µM) | 64 µg/mL (≈ 105 µM) | 9.13 mm
12 | C=C[C@]1(C)C[C@@H](OC(=O)CSc2nnc(NC(=O)CN3CCCC3)s2)[C@]2(C)[C@H](C)CC[C@]3(CCC(=O)[C@H]32)[C@@H](C)[C@@H]1O | 13.8 mm | 13.2 mm | 12.8 mm | 4 µg/mL (≈ 6.61 µM) | 13.1 mm | 10.5 mm | 12.8 mm | 2 µg/mL (≈ 3.31 µM) | 11.1 mm | 4 µg/mL (≈ 6.61 µM) | 32 µg/mL (≈ 52.9 µM) | 9.86 mm
13 | C=C[C@]1(C)C[C@@H](OC(=O)CSc2nnc(NC(=O)CN3CCOCC3)s2)[C@]2(C)[C@H](C)CC[C@]3(CCC(=O)[C@H]32)[C@@H](C)[C@@H]1O | 13.2 mm | 15.4 mm | 10.8 mm | 8 µg/mL (≈ 12.9 µM) | 13.4 mm | 0 mm | 10.9 mm | 4 µg/mL (≈ 6.44 µM) | 11.9 mm | 1 µg/mL (≈ 1.61 µM) | ≥ 64 µg/mL | 0 mm
14 | C=C[C@]1(C)C[C@@H](OC(=O)CSc2nnc(NC(=O)CN3CCN(C)CC3)s2)[C@]2(C)[C@H](C)CC[C@]3(CCC(=O)[C@H]32)[C@@H](C)[C@@H]1O | 12.6 mm | 12 mm | 13.1 mm | 4 µg/mL (≈ 6.31 µM) | 11 mm | 10.7 mm | 11.2 mm | 8 µg/mL (≈ 12.6 µM) | 11.2 mm | 8 µg/mL (≈ 12.6 µM) | 16 µg/mL (≈ 25.2 µM) | 10.6 mm
15 | CC[C@]1(C)C[C@@H](OC(=O)CSc2nnc(N)[nH]2)[C@]2(C)[C@H](C)CC[C@]3(CCC(=O)[C@H]32)[C@@H](C)[C@@H]1O [AZAMULIN] | 18.9 mm | 18 mm | 17 mm | 0.5 µg/mL (≈ 1.04 µM) | 16.5 mm | 15.4 mm | 17.2 mm | 0.125 µg/mL (≈ 0.261 µM) | 17.2 mm | 0.5 µg/mL (≈ 1.04 µM) | 4 µg/mL (≈ 8.36 µM) | 16 mm
